The text below walks through data of ChEMBL document CHEMBL4028818, “Tricyclic 4,4-dimethyl-3,4-dihydrochromeno[3,4-d]imidazole derivatives as microsomal prostaglandin E2 synthase-1 (mPGES-1) inhibitors: SAR and in vivo efficacy in hyperalgesia pain model” (Bioorg Med Chem Lett, 2017).

Some results are limits rather than exact numbers.

In data set [1] the target is T1, Prostaglandin E synthase (Homo sapiens, UniProt O14684).
T1 sequence (O14684 whole entry): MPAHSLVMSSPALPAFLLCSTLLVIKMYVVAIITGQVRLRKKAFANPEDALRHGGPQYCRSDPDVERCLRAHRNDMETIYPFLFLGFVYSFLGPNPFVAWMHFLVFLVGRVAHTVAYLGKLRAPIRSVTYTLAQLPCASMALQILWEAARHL
As to the kind of experiment: Inhibition of recombinant human mPGES-1 expressed in CHO cells assessed as reduction in PGE2 formation using PGH2 a substrate preincubated for 10 mins followed by substrate addition measured after 1 min. In kind it is cell-based. The procedure, abridged: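 mPGES-1 enzyme inhibition. % inhibition values are means of two experiments in duplicate. IC50 values were derived from graphs of at least two experiments in duplicate.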

In data set [2] the target is T1, Prostaglandin E synthase. Put plainly: Inhibition of mPGES-1 in human A549 cells assessed as decrease in IL1beta induced PGE2 release preincubated for 30 mins followed by IL-1beta addition after 16 to 20 hrs by HTRF method. Format: cell-based. Background: In TR-FRET formats the signal depends on donor and acceptor labels being close together.
The target of another data set is T2, CYP1A2 (Homo sapiens, UniProt P05177).
T2 sequence (P05177 whole entry): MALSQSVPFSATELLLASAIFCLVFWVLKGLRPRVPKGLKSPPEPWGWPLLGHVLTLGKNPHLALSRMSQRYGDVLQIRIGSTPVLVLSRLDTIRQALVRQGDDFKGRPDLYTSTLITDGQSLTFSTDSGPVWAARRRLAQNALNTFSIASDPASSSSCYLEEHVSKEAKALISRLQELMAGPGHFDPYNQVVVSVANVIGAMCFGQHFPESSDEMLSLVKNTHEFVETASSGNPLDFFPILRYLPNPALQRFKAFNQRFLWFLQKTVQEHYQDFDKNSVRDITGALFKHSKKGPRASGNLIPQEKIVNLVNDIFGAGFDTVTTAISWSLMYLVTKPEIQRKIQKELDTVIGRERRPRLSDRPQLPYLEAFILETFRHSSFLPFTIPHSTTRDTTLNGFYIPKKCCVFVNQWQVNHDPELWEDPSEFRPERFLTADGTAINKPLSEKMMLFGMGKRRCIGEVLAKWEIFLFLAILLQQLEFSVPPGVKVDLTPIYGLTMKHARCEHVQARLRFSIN
Put plainly: (§1) Inhibition of CYP1A2 in human liver microsomes at 10 uM measured after 20 mins in presence of NADPH by LC/MS/MS analysis relative to control. Format: ADME. As to conditions: liver microsomes; call rule not given here. The method in brief:
(§2)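 CYP isoforms 1A2, 2D6, 3A4, 2C9 and 2C19 were tested at 1 and 10 µM. Results are % inhibition compared with a no-inhibitor control, run in triplicate.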

Data set [3] can be described thus: Protein binding in human plasma at 10 uM after 5 to 10 mins by LC-MS/SM analsysis. Format: ADME, cell-free. As to conditions: read-out: PPB. The method in brief: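 Plasma protein binding was measured by equilibrium dialysis at 10 µM compound.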
Data set [4] in a line: Half life in Sprague-Dawley rat at 5 mg/kg, iv administered as single bolus dose. As to conditions: in vivo. In kind it is ADME, organism-based. The method in brief:
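Male Sprague-Dawley rats were dosed i.v. in a vehicle of 20% NMP + 20% ethanol + 60% PEG 200. T1/2, CL and Vz were derived. Values are mean ± SD, n = 3.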

A short description of data set [5]: Cmax in Sprague-Dawley rat at 10 mg/kg, po. In kind it is ADME, organism-based. The arrangement: dose 10 mg/kg, route oral. As to conditions: in vivo. The procedure, abridged:
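Male Sprague-Dawley rats were dosed orally as a 0.5% methylcellulose suspension. Cmax, AUC0-24, Tmax, T1/2 and %F were determined. Values are mean ± SD, n = 3.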

Data set [6] relates to Cavia porcellus. As to the kind of experiment: Analgesic activity in Dunkin Hartley guinea pig hyperalgesia pain model assessed as inhibition of LPS-induced thermal hyperalgesia at 100 mg/kg, po qd administered 4 hrs prior to LPS stimulation measured after 4.5 hrs by plantar test relative to control. In kind it is functional. The method in brief:
(§3)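 LPS was injected into the guinea pig plantar to induce thermal hyperalgesia, and compound was given orally. Response is expressed as % hyperalgesia, with a saline-injected naive group as 0% and the vehicle-treated LPS group as 100%. Values are mean ± SEM, n = 8 per dose group.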

Data set [7] in a line: Plasma concentration in Dunkin Hartley guinea pig model of LPS-induced thermal hyperalgesia pain at 100 mg/kg, po qd measured 7 hrs post dose by LC/MS/MS analysis. In kind it is ADME, organism-based, Cavia porcellus. The method in brief:
(§4)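 In the guinea pig LPS thermal hyperalgesia model, plasma and CSF drug levels were measured at the pharmacodynamic time point after oral dosing. Concentrations are means of n = 8 animals per dose group.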

A short description of data set [8]: Drug uptake in CSF of Dunkin Hartley guinea pig model of LPS-induced thermal hyperalgesia pain at 100 mg/kg, po qd measured 7 hrs post dose by LC/MS/MS analysis. Format: ADME, organism-based, Cavia porcellus, Cerebrospinal fluid. As to conditions: read-out: Drug uptake. The procedure, abridged:
as §4

A further data set concerns the target T3, Cytochrome P450 1A2 (Homo sapiens, UniProt P05177).
T3 sequence (P05177 whole entry): T2 sequence (P05177 whole entry)
The description is as §1. As to conditions: microsomes, 20 min, 10 µM. Format: ADME. The procedure, abridged:
as §2

A further data set concerns the target Cytochrome P450 2D6 (Homo sapiens, UniProt P10635). As to the kind of experiment: Inhibition of CYP2D6 in human liver microsomes at 10 uM measured after 20 mins in presence of NADPH by LC/MS/MS analysis relative to control. Format: ADME. As to conditions: microsomes, 20 min, 10 µM. The method in brief:
as §2

Data set [9] can be described thus: AUC (0 to 24 hrs) in Guinea pig at 100 mg/kg, po. As to conditions: in vivo. In kind it is ADME, organism-based, Cavia porcellus. The arrangement: time < 24 hr, dose 100 mg/kg, route oral. The procedure, abridged: (§5)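 Single oral dose given to guinea pigs as a 0.5% methylcellulose suspension. Values are mean ± SD, n = 3.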
Data set [10] is described as follows: Tmax in Guinea pig at 100 mg/kg, po. In kind it is ADME, organism-based, Cavia porcellus. To be noted: in vivo. The procedure, abridged: as §5
Another data set addresses T4, COX2 (Homo sapiens, UniProt P35354).
T4 sequence (P35354 whole entry): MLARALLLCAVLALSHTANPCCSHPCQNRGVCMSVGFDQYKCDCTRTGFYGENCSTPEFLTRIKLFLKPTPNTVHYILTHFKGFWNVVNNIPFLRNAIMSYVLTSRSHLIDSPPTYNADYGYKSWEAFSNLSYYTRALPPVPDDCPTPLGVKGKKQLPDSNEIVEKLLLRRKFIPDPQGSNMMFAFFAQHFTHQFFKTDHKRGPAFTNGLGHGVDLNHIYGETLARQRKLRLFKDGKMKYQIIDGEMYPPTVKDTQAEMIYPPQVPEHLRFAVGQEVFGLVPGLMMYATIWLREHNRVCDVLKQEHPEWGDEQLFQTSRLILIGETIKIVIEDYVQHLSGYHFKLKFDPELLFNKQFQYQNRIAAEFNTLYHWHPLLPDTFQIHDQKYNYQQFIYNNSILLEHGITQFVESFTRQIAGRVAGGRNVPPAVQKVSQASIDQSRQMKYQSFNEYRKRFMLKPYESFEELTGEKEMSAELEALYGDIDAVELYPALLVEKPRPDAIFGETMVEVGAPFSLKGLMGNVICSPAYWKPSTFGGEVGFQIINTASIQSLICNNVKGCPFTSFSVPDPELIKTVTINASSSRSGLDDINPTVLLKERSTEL
Put plainly: Inhibition of recombinant human N-terminal His-tagged COX2 expressed in baculovirus infected Sf21 insect cells assessed as decrease in PGE2 release at 1 uM using arachidonic acid as substrate preincubated for 15 mins followed by arachidonic acid addition measured after 5 mins relative to control. To be noted: probe arachidonic acid.

In data set [11] the test system is Cavia porcellus. As to the kind of experiment: Analgesic activity in Dunkin Hartley guinea pig hyperalgesia pain model assessed as inhibition of LPS-induced thermal hyperalgesia at 200 mg/kg, po qd administered 4 hrs prior to LPS stimulation measured after 4.5 hrs by plantar test relative to control. Format: functional. The procedure, abridged:
as §3

A short description of data set [12]: Drug uptake in CSF of Dunkin Hartley guinea pig model of LPS-induced thermal hyperalgesia pain at 200 mg/kg, po qd measured 7 hrs post dose by LC/MS/MS analysis. Format: ADME, organism-based, Cavia porcellus, Cerebrospinal fluid. As to conditions: read-out: Drug uptake. The procedure, abridged: as §4

Cytochrome P450 2D6, sequence (P10635 whole entry): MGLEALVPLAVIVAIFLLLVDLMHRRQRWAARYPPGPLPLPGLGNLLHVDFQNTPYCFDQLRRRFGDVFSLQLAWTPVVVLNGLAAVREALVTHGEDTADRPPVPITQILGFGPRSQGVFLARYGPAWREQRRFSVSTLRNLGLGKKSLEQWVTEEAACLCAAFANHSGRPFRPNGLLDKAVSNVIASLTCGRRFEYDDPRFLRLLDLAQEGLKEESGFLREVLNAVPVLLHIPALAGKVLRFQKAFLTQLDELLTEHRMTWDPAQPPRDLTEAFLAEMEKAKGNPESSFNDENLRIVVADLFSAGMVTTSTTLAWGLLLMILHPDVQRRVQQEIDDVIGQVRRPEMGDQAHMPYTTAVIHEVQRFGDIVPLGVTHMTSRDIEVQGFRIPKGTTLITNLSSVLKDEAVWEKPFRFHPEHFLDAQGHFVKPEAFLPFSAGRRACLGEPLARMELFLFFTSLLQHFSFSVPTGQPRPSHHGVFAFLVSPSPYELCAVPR

Broadly, the IC50 is the concentration needed to halve the response being measured. As a reminder, the inhibition is the share of the control response that was lost under treatment. What is called half-life is how long it takes for the measured level to halve. Low readings indicate rapid decline, high ones slow decline. One may read the Cmax as the peak of the concentration-time curve. By inhibition in vivo is commonly meant the percentage by which the read-out fell short of the control. As to `CC1(C)Oc2cc(C#Cc3cc(Cl)ccc3F)ccc2-c2[nH]c(-c3c(F)cccc3Cl)nc21`, the IC50 on Prostaglandin E synthase [1] turned out to be 36.3 nM; on Prostaglandin E synthase [2], 839 nM. The inhibition at 20 min, 10 µM on CYP1A2 turned out to be 33.9%. In addition, the fraction unbound at 10 µM in data set [3] is under 0.045. The same compound had a half-life in [4] of 330 min. For the same compound, the Cmax in data set [5] came to 1180 ng/mL. Moreover, the inhibition in vivo at 100 mg/kg with Cavia porcellus [6] came to 26%. Also, the concentration at 7 h turned out to be 13.8 µM in data set [7] and 2.63 nM in [8].
As usually defined, the AUC(0-t) is exposure summed from dosing to a finite time, without extrapolation to infinity. Read a low AUC(0-t) as low exposure. The Tmax is the time at which the peak concentration occurs. For the compound `CC1(C)Oc2cc(-c3cccc(OC(F)(F)F)c3)ccc2-c2[nH]c(-c3c(F)cccc3Cl)nc21`, the values for the IC50 on Prostaglandin E synthase [1] and on Prostaglandin E synthase [2] were 56.9 nM and 840 nM, respectively. The “inhibition (INH)” value on Cytochrome P450 1A2 and on Cytochrome P450 2D6 was “Not Active” in each case. In data set [3], the fraction unbound at 10 µM is under 0.005. The half-life in [4] is 592 min. This compound also gave a Cmax in [5] of 826 ng/mL. Also, the AUC(0-t) at 24 h in data set [9] came to 13400 ng·h/mL. The Tmax in data set [10] was 24 h. Moreover, the inhibition at 5 min, 1 µM on COX2 is 2.37%. In addition, the inhibition in vivo at 200 mg/kg in the data set with Cavia porcellus [11] amounted to 38%. Moreover, in data set [12], the concentration at 7 h came to 9.22 nM.
